Results as given in ChEMBL document CHEMBL1147575, “Novel inhibitors of fatty acid oxidation as potential metabolic modulators” (Bioorg Med Chem Lett, 2004).

Columns and labels:
[1] = AUC in rat after oral administration at 11.2 mg/kg dose; assay type: ADME, organism-based; set-up: dose 11.2 mg/kg, route oral; conditions: plasma
Procedure, shortened: (§1)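 Rats dosed orally, single dose per compound (9.7–13 mg/kg). Preliminary PK: oral bioavailability (%F), AUC (ng·hr/mL) and t1/2 (h) derived; values are average of n=3.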

[2] = species: Homo sapiens; assay: Amount of parent compound remaining after incubation with human liver microsomes for 30 min.; assay type: functional
Procedure, shortened: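 Human liver microsome (liver S-9) incubation for 30 min; read-out is percent of parent drug remaining.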

[3] = Half life period in rat after oral administration at 11.2 mg/kg dose; assay type: ADME, organism-based; set-up: dose 11.2 mg/kg, route oral; conditions: in vivo; procedure, shortened: as §1
[4] = Oral bioavailability in rat after oral administration at 11.2 mg/kg dose; assay type: ADME, organism-based; conditions: in vivo; procedure, shortened: as §1
[5] = species: Rattus norvegicus; assay: Inhibition of 1-14C]palmitoyl-CoA oxidation in rat heart mitochondria.; assay type: functional
Procedure, shortened: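 Rat heart mitochondria; substrate 1-14[C]-palmitoyl-CoA, oxidation measured. Tested at 6 concentrations; IC50 from non-linear regression curve fit, mean of n=3. Run only for compounds giving ≥50% inhibition at 100 µM.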

[6] = species: Rattus norvegicus; assay: Inhibition of 1-14C]palmitoyl-CoA oxidation in rat heart mitochondria at 100 uM concentration; assay type: functional
Procedure, shortened: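 Single-point screen at 100 µM: percent inhibition of 1-14[C]-palmitoyl-CoA oxidation in rat heart mitochondria. 95% confidence limits generally ±15% of the mean.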

[7] = Half life period in rat after oral administration at 13 mg/kg dose; assay type: ADME, organism-based; set-up: dose 13 mg/kg, route oral; conditions: in vivo; procedure, shortened: as §1
[8] = Area under curve in rat after oral administration at 13 mg/kg dose; assay type: ADME, organism-based; set-up: dose 13 mg/kg, route oral; conditions: in vivo; procedure, shortened: as §1
[9] = Oral bioavailability in rat after oral administration at 13 mg/kg dose; assay type: ADME, organism-based; conditions: in vivo; procedure, shortened: as §1
[10] = AUC in rat after oral administration at 9.7 mg/kg dose; assay type: ADME, organism-based; set-up: dose 9.7 mg/kg, route oral; conditions: plasma; procedure, shortened: as §1
[11] = Half life period in rat after oral administration at 9.7 mg/kg dose; assay type: ADME, organism-based; set-up: dose 9.7 mg/kg, route oral; conditions: in vivo; procedure, shortened: as §1
[12] = Oral bioavailability in rat after oral administration at 9.7 mg/kg dose; assay type: ADME, organism-based; conditions: in vivo; procedure, shortened: as §1
[13] = Half life period in rat after oral administration at 10.5 mg/kg dose; assay type: ADME, organism-based; set-up: dose 10.5 mg/kg, route oral; conditions: in vivo; procedure, shortened: as §1
[14] = AUC in rat after oral administration at 10.5 mg/kg dose; assay type: ADME, organism-based; set-up: dose 10.5 mg/kg, route oral; conditions: plasma; procedure, shortened: as §1
[15] = Oral bioavailability in rat after oral administration at 10.5 mg/kg dose; assay type: ADME, organism-based; conditions: in vivo; procedure, shortened: as §1

| SMILES | Remaining [2] [%] | IC50 [5] [µM] | inhibition [6] [%] | also measured |
| --- | --- | --- | --- | --- |
| Cc1nc2cc(OC[C@H](O)CN3C(C)CN(CC(=O)Nc4c(C)cccc4C)CC3C)ccc2s1 (some centres undefined) | 21 | 0.07 | – | AUC [1]: 128 ng·h/mL; half-life [3]: 3.5 h; bioavailability [4]: 11% |
| Cc1nc2cc(OC[C@H](O)CN3C[C@@H]4C[C@H]3CN4CC(=O)Nc3c(C)cccc3C)ccc2s1 | – | – | 26 | – |
| Cc1nc2ccc(OCC(O)CN3CCN(CC(=O)Nc4c(C)cccc4C)CC3)cc2s1 (centres undefined) | – | – | 3 | – |
| Cc1nc2cc(OC[C@H](O)CN3CC4CC3CN4CC(=O)Nc3c(C)cccc3C)ccc2s1 (some centres undefined) | – | – | 40 | – |
| Cc1cccc(C)c1NC(=O)CN1CCN(CC(O)COc2ccc3oc(-c4ccc(C(F)(F)F)cc4)nc3c2)CC1 (centres undefined) | 40 | 8 | 89 | – |
| CCc1nc2cc(OCC(O)CN3CCN(CC(=O)Nc4c(C)cccc4C)CC3)ccc2s1 (centres undefined) | 29 | 13 | 75 | – |
| Cc1nc2cc(OCCCN3CCN(CC(=O)Nc4c(C)cccc4C)CC3)ccc2s1 | < 30 | – | 38 | – |
| Cc1nc2cc(OC[C@H](O)CN3CCN(CC(=O)Nc4c(C)cccc4C)C[C@H]3C)ccc2s1 | < 10 | 2 | – | – |
| Cc1nc2cc(OC[C@H](O)CN3CC(C)N(CC(=O)Nc4c(C)cccc4C)CC3C)ccc2s1 (some centres undefined) | < 10 | 0.023 | – | – |
| Cc1nc2cc(OCC(O)CN3CCN(CC(=O)Nc4c(C)cccc4C)CC3)ccc2o1 (centres undefined) | – | – | 34 | – |
| Cc1cccc(C)c1NC(=O)CN1CCN(CC(O)COc2ccc3oc(-c4ccccc4)nc3c2)CC1 (centres undefined) | 15 | 23 | 70 | – |
| Cc1nc2cc(OC[C@H](O)CN3CCN(CC(=O)Nc4c(C)cccc4C)CC3)ccc2s1 | < 27 | 4 | – | – |
| Cc1nc2cc(OCC(O)CN3CCN(CC(=O)Nc4c(C)cccc4C)CC3)ccc2s1 (centres undefined) | 50 | 10 | 88 | half-life [7]: 3 h; AUC [8]: 1260 ng·h/mL; bioavailability [9]: 45% |
| Cc1nc2cc(OC[C@@H](O)CN3CCN(CC(=O)Nc4c(C)cccc4C)C[C@@H]3C)ccc2s1 | < 30 | 5 | – | – |
| Cc1nc2cc(OCC(O)CN3CCN(CC(=O)Nc4c(C)cccc4C)CC3(C)C)ccc2s1 (centres undefined) | < 10 | 0.45 | – | – |
| Cc1nc2cc(OC[C@@H](O)CN3CCN(CC(=O)Nc4c(C)cccc4C)CC3)ccc2s1 | 35 | – | 47 | – |
| Cc1nc2cc(OC[C@@H](O)CN3C(C)CN(CC(=O)Nc4c(C)cccc4C)CC3C)ccc2s1 (some centres undefined) | < 30 | 2.5 | – | – |
| Cc1nc2cc(OC[C@H](O)CN3CCN(CC(=O)Nc4c(C)cccc4C)C[C@@H]3C)ccc2s1 | < 10 | 0.2 | – | AUC [10]: 278 ng·h/mL; half-life [11]: 6.2 h; bioavailability [12]: 5% |
| Cc1cccc(C)c1NC(=O)CN1CCN(CC(O)COc2ccc3ncsc3c2)CC1 (centres undefined) | – | – | 3 | – |
| Cc1nc2cc(OC[C@H](O)CN3CCN(CC(=O)Nc4c(C)cccc4C)CC3(C)C)ccc2s1 | < 10 | 0.11 | – | half-life [13]: 4.2 h; AUC [14]: 265 ng·h/mL; bioavailability [15]: 13% |
| Cc1cccc(C)c1NC(=O)CN1CCN(CC(O)COc2ccc3oc(-c4cccc(C(F)(F)F)c4)nc3c2)CC1 (centres undefined) | 6 | 13 | 82 | – |
| Cc1nc2cc(OC[C@@H](O)CN3CCN(CC(=O)Nc4c(C)cccc4C)C[C@H]3C)ccc2s1 | < 10 | 10 | – | – |
| CCCc1nc2cc(OCC(O)CN3CCN(CC(=O)Nc4c(C)cccc4C)CC3)ccc2s1 (centres undefined) | 15 | 20 | 70 | – |
